Assay results as given in paper PMC4324418 (ACS Chemical Neuroscience, 2014).
Where a name gives a salt, the structure may show the parent alone. Marks after values point to notes of the source that are not given here.

Tests used:
rat M4 receptor = target: T1, rat M4 receptor (Rattus norvegicus, UniProt P08485); type: cell-based
T1 sequence (P08485 1-478): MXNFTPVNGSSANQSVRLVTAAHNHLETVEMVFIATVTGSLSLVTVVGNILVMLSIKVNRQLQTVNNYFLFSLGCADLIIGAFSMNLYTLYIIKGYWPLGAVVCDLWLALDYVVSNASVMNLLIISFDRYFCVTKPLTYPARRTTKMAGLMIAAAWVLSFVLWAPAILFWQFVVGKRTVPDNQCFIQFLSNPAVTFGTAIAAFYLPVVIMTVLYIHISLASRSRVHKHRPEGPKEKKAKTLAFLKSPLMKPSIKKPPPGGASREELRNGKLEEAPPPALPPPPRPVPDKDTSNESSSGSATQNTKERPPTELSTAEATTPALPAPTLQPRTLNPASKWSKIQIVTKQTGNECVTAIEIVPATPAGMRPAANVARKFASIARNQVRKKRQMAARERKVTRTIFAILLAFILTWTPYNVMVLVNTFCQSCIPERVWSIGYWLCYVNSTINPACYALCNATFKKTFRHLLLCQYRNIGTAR

wild-type mice [1] = test: Modified Irwin neurological test battery; type: in vivo, mouse; settings: 1 mg/kg
wild-type mice [2] = test: MK-801-induced hyperlocomotion in wild-type mice; type: in vivo, mouse; settings: IP
Outline: (§1)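 Wild-type and M4 KO mice were habituated 90 min in a photobeam open field. They then received vehicle (10% Tween 80 IP), followed 30 min later by saline or MK-801 IP, and activity was recorded for 120 min. Distance traveled was binned per 5 min. Totals covered t = 120 to 240 min and were analyzed by ANOVA with Bonferroni post hoc tests.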

wild-type mice [3] = test: Touchscreen pairwise visual discrimination task, wild-type mice; type: in vivo, mouse
Outline: (§2)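 Mice aged 8–11 weeks were held at ~85% free-feeding weight, with water freely available. They were trained on touchscreen nosepoke discrimination (60 trials or 60 min) to ≥85% accuracy on 3 consecutive days. Next day: vehicle (10% Tween 80 IP) or test compound (3–30 mg/kg IP) 60 min pre-test, then saline or MK-801 (0.1–0.3 mg/kg IP) 30 min later. Mice were retested drug-free 24 h later. Analysis: ANOVA with Bonferroni tests.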

M4 KO mice [4] = test: Touchscreen pairwise visual discrimination task, M4 KO mice; type: in vivo, mouse; settings: M4 KO
Outline: as §2

M4 KO mice [5] = test: MK-801-induced hyperlocomotion in M4 KO mice; type: in vivo, mouse; settings: IP, lowest significant dose
Outline: as §1

wild-type mice [6] = test: Contextual fear conditioning, four-shock, MK-801-induced deficit; type: in vivo, mouse; settings: MK-801 0.1–0.3 mg/kg prior to the four-shock conditioning trial
Outline: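 Subjects were wild-type and M4 KO mice, 8–11 weeks old, handled for 3 days and saline-injected 1 day before conditioning. Vehicle (10% Tween 80 in water, IP) or test compound (3–10 mg/kg IP) was given 30 min before saline or MK-801 (0.1–0.3 mg/kg IP). Mice entered the chamber 30 min later for a four-shock conditioning trial. Percent freezing was scored 24 h later, drug-free.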

[7] = potentiation of an EC20 concentration of ACh, CHO cells

COc1nc2sc(C(=O)NC3CC3)c(N)c2c(C)c1Cl [LY2033298]
%AChmax (rat M4 receptor; maximum response as % of the Emax of ACh): 67% | EC50 (rat M4 receptor; [7]): 646 nM | pEC50 (rat M4 receptor; [7]): 6.19 ± 0.03

O=C1CCCN1CC#CCN1CCCC1 [oxotremorine, oxotremorine sesquifumarate, reference compound]
autonomic function and somatomotor deficits (wild-type mice [1]): induced time-dependent changes in autonomic function

C[C@]12N[C@H](Cc3ccccc31)c1ccccc12 [MK-801, (5S,10R)-(+)-5-methyl-10,11-dihydro-5H-dibenzo[a,d]cyclohepten-5,10-imine maleate, reference compound]
dose with significant effect on locomotor activity (wild-type mice [2]): 3 mg/kg | response accuracy on the test day (wild-type mice [3]; 0.3 mg/kg MK-801 (vehicle group 92%)): 63% | correct reward collection latency (wild-type mice [3]; vehicle + MK-801 0.10 mg/kg IP): 1.32 ± 0.15 s | correct touch latency (wild-type mice [3]; vehicle + MK-801 0.10 mg/kg IP): 2.95 ± 0.57 s | time to complete 60 trials (wild-type mice [3]; vehicle + MK-801 0.10 mg/kg IP): 1004 ± 124.3 s | correct reward collection latency (wild-type mice [3]; vehicle + MK-801 0.30 mg/kg IP): 5.58 ± 2.58 s | correct touch latency (wild-type mice [3]; vehicle + MK-801 0.30 mg/kg IP): 8.65 ± 1.99 s | time to complete 60 trials (wild-type mice [3]; vehicle + MK-801 0.30 mg/kg IP): 1118 ± 139.2 s | response accuracy on the test day (M4 KO mice [4]; MK-801 alone (vehicle 91%)): 73% | correct reward collection latency (M4 KO mice [4]; vehicle + MK-801 0.30 mg/kg IP): 1.54 ± 0.15 s | correct touch latency (M4 KO mice [4]; vehicle + MK-801 0.30 mg/kg IP): 8.76 ± 2.19 s | time to complete 60 trials (M4 KO mice [4]; vehicle + MK-801 0.30 mg/kg IP): 1264 ± 280.5 ^f s | dose with significant effect on locomotor activity (M4 KO mice [5]): 0.18 mg/kg | acquisition of contextual fear conditioning (percent freezing) (wild-type mice [6]): dose-dependently impaired
